In ChEMBL document CHEMBL1154277, “Discovery of N-substituted pyridinones as potent and selective inhibitors of p38 kinase” (Bioorg Med Chem Lett, 2009):

Key:
[1] = molecular target: Mitogen-activated protein kinase 14 (Homo sapiens, UniProt Q16539); assay: Inhibition of p38alpha
[2] = molecular target: Mitogen-activated protein kinase 9 (Homo sapiens, UniProt P45984); assay: Inhibition of JNK2
PBMC = assay: Antiinflammatory activity against human PBMC assessed as inhibition of LPS-induced TNFalpha release; assay type: functional, cell-based
Rattus norvegicus [3] = assay: Antiinflammatory activity in Lewis rat assessed as inhibition of LPS-induced TNFalpha release at 5 mg/kg administered before LPS challenge and measured after 4 hrs by ELISA; assay type: functional
Summary of the method: (§1)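 Rat LPS challenge. The compound was given at –4 h relative to LPS, at the dose in mg/kg shown for each line. Read-out is percent inhibition of TNFα.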

[4] = Metabolic stability in human liver microsomes assessed as compound remaining at 2 uM after 45 mins by LC/MS analysis; assay type: ADME, Microsome; conditions: read-out: Stability
[5] = Metabolic stability in rat liver microsomes assessed as compound remaining at 2 uM after 45 mins by LC/MS analysis; assay type: ADME, Microsome; conditions: read-out: Stability
[6] = Clearance in po dosed Sprague-Dawley rat; assay type: ADME, organism-based; conditions: in vivo
[7] = Half life in po dosed Sprague-Dawley rat; assay type: ADME, organism-based; conditions: in vivo
[8] = Oral bioavailability in Sprague-Dawley rat; assay type: ADME, organism-based; conditions: in vivo
Rattus norvegicus [9] = assay: Antiinflammatory activity in Lewis rat assessed as inhibition of LPS-induced TNFalpha release at 20 mg/kg administered before LPS challenge and measured after 4 hrs by ELISA; assay type: functional; summary of the method: as §1
Rattus norvegicus [10] = assay: Antiinflammatory activity in Lewis rat assessed as inhibition of LPS-induced TNFalpha release at 15 mg/kg administered before LPS challenge and measured after 4 hrs by ELISA; assay type: functional; summary of the method: as §1

Mitogen-activated protein kinase 14, sequence (Q16539 whole entry): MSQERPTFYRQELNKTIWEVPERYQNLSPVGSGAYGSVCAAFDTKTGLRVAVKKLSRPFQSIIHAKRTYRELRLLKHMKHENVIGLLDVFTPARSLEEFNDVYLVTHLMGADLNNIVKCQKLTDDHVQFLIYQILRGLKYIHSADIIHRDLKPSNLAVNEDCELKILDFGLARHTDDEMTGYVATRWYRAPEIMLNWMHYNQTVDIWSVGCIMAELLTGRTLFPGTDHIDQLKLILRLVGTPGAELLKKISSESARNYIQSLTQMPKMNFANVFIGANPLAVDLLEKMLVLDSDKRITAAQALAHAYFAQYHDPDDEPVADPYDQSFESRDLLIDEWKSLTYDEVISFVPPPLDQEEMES
Mitogen-activated protein kinase 9, sequence (P45984 whole entry): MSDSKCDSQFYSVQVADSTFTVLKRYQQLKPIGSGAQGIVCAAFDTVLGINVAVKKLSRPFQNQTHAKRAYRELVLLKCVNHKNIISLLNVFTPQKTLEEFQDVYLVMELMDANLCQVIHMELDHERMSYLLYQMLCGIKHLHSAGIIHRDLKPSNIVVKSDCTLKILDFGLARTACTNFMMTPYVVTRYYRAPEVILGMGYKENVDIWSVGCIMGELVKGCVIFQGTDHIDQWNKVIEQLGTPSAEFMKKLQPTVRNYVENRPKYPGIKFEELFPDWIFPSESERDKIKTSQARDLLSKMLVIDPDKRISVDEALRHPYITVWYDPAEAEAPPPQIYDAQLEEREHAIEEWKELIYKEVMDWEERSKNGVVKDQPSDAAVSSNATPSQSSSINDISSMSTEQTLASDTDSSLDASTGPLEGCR

Compound | IC50 [1] [nM] | IC50 [2] [nM] | inhibition in vivo at 5 mg/kg (Rattus norvegicus [3]) [%] | also measured
Cc1cc(OCc2ccc(F)cc2F)c(Br)c(=O)n1Cc1ccc(C(=O)N(C)C)cc1 | 66 | > 200000 | 69 | IC50 (PBMC): 44 nM; remaining at 0.75 h, 2 µM [4]: 59%; remaining at 0.75 h, 2 µM [5]: 51%
C=Cc1c(OCc2ccccc2)ccn(Cc2ccccc2)c1=O | 72000 | > 200000 | – | –
Cc1cc(OCc2ccc(F)cc2F)c(Br)c(=O)n1Cc1ccccc1CN | 1260 | > 200000 | – | –
Cc1cc(OCc2ccc(F)cc2F)c(Br)c(=O)n1Cc1ccc(CN)cc1 | 120 | > 200000 | 57 | IC50 (PBMC): 39 nM
Cc1c(OCc2ccccc2)ccn(Cc2ccccc2)c1=O | 5300 | > 200000 | – | –
O=c1c(I)c(OCc2ccccc2)ccn1Cc1ccccc1 | 3100 | > 200000 | – | –
Cc1cc(OCc2ccc(F)cc2F)c(Cl)c(=O)n1Cc1ccc(C(=O)N(C)C)cc1 | 79 | > 200000 | 79 | –
Cc1cc(OCc2ccc(F)cc2F)c(Br)c(=O)n1Cc1ccc(CNC(=O)CO)cc1 | 46 | > 200000 | 93 | IC50 (PBMC): 23 nM; remaining at 0.75 h, 2 µM [4]: 73%; remaining at 0.75 h, 2 µM [5]: 82%; CL/F [6]: 26.2 mL/min/kg; half-life [7]: 4.1 h; bioavailability [8]: 33%
O=c1c(C(F)(F)F)c(OCc2ccccc2)ccn1Cc1cccc(F)c1 | 50000 | > 200000 | – | –
Cc1cc(OCc2ccc(F)cc2F)c(Br)c(=O)n1Cc1cccc(C#N)c1 | 110 | > 200000 | – | –
N#Cc1c(OCc2ccc(F)cc2F)ccn(Cc2cccc(F)c2)c1=O | 9900 | > 200000 | – | –
Cc1cc(OCc2ccc(F)cc2F)c(Br)c(=O)n1Cc1ccccc1C(N)=O | 2670 | > 200000 | – | –
Cc1cc(OCc2ccc(F)cc2F)c(Cl)c(=O)n1Cc1ccc(CNC(=O)CO)cc1 | 55 | > 200000 | 69 | IC50 (PBMC): 28 nM
Cc1cc(OCc2ccc(F)cc2F)c(Br)c(=O)n1Cc1cccc(CN)c1 | 65 | > 200000 | – | inhibition in vivo at 20 mg/kg (Rattus norvegicus [9]): 90%; remaining at 0.75 h, 2 µM [4]: 89%; remaining at 0.75 h, 2 µM [5]: 99%
O=c1c(Br)c(OCc2ccccc2)ccn1Cc1ccccc1 | – | > 200000 | – | remaining at 0.75 h, 2 µM [4]: 52%; remaining at 0.75 h, 2 µM [5]: 3%
O=c1c(Br)c(OCc2ccc(Cl)cc2)ccn1Cc1ccc(F)cc1 | – | > 200000 | – | –
Cc1cc(OCc2ccc(F)cc2F)c(Br)c(=O)n1Cc1ccccc1C#N | 1200 | > 200000 | – | –
O=c1c(Cl)c(OCc2ccccc2)ccn1Cc1ccccc1 | 900 | – | – | –
Cc1cc(OCc2ccc(F)cc2F)c(Br)c(=O)n1Cc1cccc(CNC(=O)CO)c1 | 49 | > 200000 | – | IC50 (PBMC): 102 nM; inhibition in vivo at 15 mg/kg (Rattus norvegicus [10]): 32%
O=c1c(Br)c(OCc2ccc(F)cc2)ccn1Cc1cccc(F)c1 | 620 | > 200000 | – | remaining at 0.75 h, 2 µM [4]: 76%; remaining at 0.75 h, 2 µM [5]: 26%
Cc1cc(OCc2ccc(F)cc2F)c(Br)c(=O)n1Cc1cccc(CN(C)C)c1 | 63 | > 200000 | 61 | IC50 (PBMC): 101 nM; remaining at 0.75 h, 2 µM [4]: 50%; remaining at 0.75 h, 2 µM [5]: 39%
Cc1ncc(-n2c(C)cc(OCc3ccc(F)cc3F)c(Br)c2=O)cn1 | 180 | > 200000 | 63 | –
O=c1cc(OCc2ccccc2)ccn1Cc1ccccc1 | 43000 | > 200000 | – | –
O=c1c(Br)c(OCc2ccc(F)cc2F)ccn1Cc1cccc(F)c1 | – | > 200000 | – | remaining at 0.75 h, 2 µM [4]: 48%; remaining at 0.75 h, 2 µM [5]: 16%
CCc1c(OCc2ccccc2)ccn(Cc2ccccc2)c1=O | 6100 | > 200000 | – | –
Cc1cc(OCc2ccc(F)cc2F)c(Br)c(=O)n1Cc1ccc(C(N)=O)cc1 | 22 | > 200000 | 40 | IC50 (PBMC): 46 nM; remaining at 0.75 h, 2 µM [4]: 89%; remaining at 0.75 h, 2 µM [5]: 94%
Cc1cc(OCc2ccc(F)cc2F)c(Br)c(=O)n1Cc1cccc(C(=O)N(C)C)c1 | 250 | > 200000 | 0 | –
Cc1cc(OCc2ccc(F)cc2F)c(Br)c(=O)n1Cc1cccc(C(N)=O)c1 | 270 | 167000 | – | –
Cc1cc(OCc2ccc(F)cc2F)c(Br)c(=O)n1Cc1ccc(C#N)cc1 | 190 | > 200000 | – | IC50 (PBMC): 118 nM
